Among the data in ChEMBL document CHEMBL1159074, “Inhibitory effect of novel tetrahydropyrimidine-2(1H)-thiones on melanogenesis” (Bioorg Med Chem, 2010) are inhibition, IC50 and Activity values, retold here.

For data set [1], the system named is B16. Nature of the data set: Inhibition of alpha-MSH-induced melanin production in mouse B16 cells at 10 uM after 72 hrs. The conditions noted are these: B16, 72 h. The format is functional. An outline of the steps:
(§1)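 B16 melanoma cells (ATCC CRL6323) were seeded at 2.5 × 10³ per well and kept at 37 °C under 5% CO₂. They were stimulated with α-MSH for 72 h with compound present. Melanin released into the medium was read by absorbance at 405 nm against a synthetic melanin standard. % inhibition at 10 µM and IC₅₀ are means of 3–5 separate experiments.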

The test system of data set [2] is B16. Nature of the data set: Inhibition of alpha-MSH-induced melanin production in mouse B16 cells after 72 hrs. The format is functional, cell-based. The conditions noted are these: B16, 72 h. An outline of the steps: as §1
Data set [3] relates to B16. Nature of the data set: Toxicity in alpha-MSH-induced mouse B16 cells assessed as effect on cell viability after 48 hrs by MTT assay. The format is cell-based. The settings on record: b16, 48 h.
The subject of data set [4] is B16. Nature of the data set: Inhibition of tyrosinase protein biosynthesis in alpha-MSH-induced mouse B16 cells after 48 hrs by Western blot. The format is functional, cell-based. The method, boiled down: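 B16 cells were stimulated with α-MSH (10 nM) for 48 h with compound present. They were lysed in Tris/NaCl buffer (0.1% SDS, 1% NP-40, protease inhibitors, pH 7.4). Blots were probed overnight at 4 °C with anti-tyrosinase (1:1000), with GAPDH (1:5000) as internal control, then with HRP-conjugated secondary antibody.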
A general note: A western blot detects proteins with antibodies after separation by electrophoresis.

The target in data set [5] is T1, Tyrosinase (Mus musculus) (UniProt P11344).
T1 sequence (whole entry): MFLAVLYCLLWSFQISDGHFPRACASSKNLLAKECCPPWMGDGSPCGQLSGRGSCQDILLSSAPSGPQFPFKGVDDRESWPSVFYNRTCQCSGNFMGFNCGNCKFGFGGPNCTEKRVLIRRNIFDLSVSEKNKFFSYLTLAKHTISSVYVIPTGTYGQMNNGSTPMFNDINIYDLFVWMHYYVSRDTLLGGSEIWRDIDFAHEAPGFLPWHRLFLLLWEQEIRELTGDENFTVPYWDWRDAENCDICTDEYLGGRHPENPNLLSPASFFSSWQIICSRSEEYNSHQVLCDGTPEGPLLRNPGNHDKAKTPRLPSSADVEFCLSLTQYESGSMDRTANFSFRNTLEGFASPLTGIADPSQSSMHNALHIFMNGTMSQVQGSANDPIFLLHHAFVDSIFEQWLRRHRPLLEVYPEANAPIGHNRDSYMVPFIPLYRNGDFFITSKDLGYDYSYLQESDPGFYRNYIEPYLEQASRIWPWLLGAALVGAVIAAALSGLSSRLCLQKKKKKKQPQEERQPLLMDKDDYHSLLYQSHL
Nature of the data set: Inhibition of cell free tyrosinase in alpha-MSH-induced mouse B16 cells assessed as effect on Dopa oxidation by spectrophotometry. An outline of the steps:
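Cell-free tyrosinase came from B16 cells stimulated with α-MSH (10 nM). Cells were sonicated on ice in 50 mM sodium phosphate pH 6.8 with 1% Triton X-100 and 1 mM PMSF. The supernatant was dialysed and diluted to 80,000 U/mg protein. Dopa (5 mM), sample and enzyme were mixed in 50 mM phosphate pH 6.8. Dopa oxidation velocity was read spectrophotometrically.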

The structures appear in SMILES notation. Activity calls are given as the source filed them. No cut-off for these calls is given here.

In general, inhibition refers to the relative decrease from the control value, in per cent. In general, IC50 refers to the concentration that inhibits the measured activity by half. Turning to `O=C1NCCN1Cc1ccccc1`, the inhibition at 10 µM in the data set on B16 [1] was found to be 7%. For the same molecule, in the data set on B16 [2], the IC50 was more than 10 µM.

For `O=C1NCCN1CCc1ccccc1`, in the data set with B16 [1], at 10 µM the inhibition was 15%. For the same molecule, the IC50 in the data set on B16 [2] is more than 10 µM.

The molecule `S=C1NCCN1CCc1ccccc1` displayed an inhibition at 10 µM with B16 [1] of 40%. Further, the IC50 in the data set with B16 [2] is more than 10 µM.

Molecule `S=C1NCCCN1CCCc1ccccc1` showed an inhibition at 10 µM with B16 [1] of more than 100%. In addition, half-maximal inhibition with B16 [2] (IC50) required 2.1 µM.

In the data set on B16 [1], `COc1ccc(CN2CCNC2=S)cc1` returned an inhibition at 10 µM of 31%. In the data set with B16 [2], this molecule displayed an IC50 of more than 10 µM.

`COc1ccc(CN2CCNC2=O)cc1` yielded an inhibition at 10 µM in the data set with B16 [1] of 13%. The IC50 with B16 [2] is more than 10 µM.

`CCc1ccc(CN2CCCNC2=S)cc1` yielded an inhibition at 10 µM in the data set on B16 [1] of more than 100%. The molecule also displayed an IC50 with B16 [2] of 1.3 µM.

`CC(C)(C)c1ccc(CN2CCCNC2=S)cc1`: the inhibition at 10 µM in the data set on B16 [1] is more than 100%. Besides, the Activity entry in the data set on B16 [3] was “Non-toxic”. In the data set on B16 [4], the inhibition entry was “Active”. The molecule further gave a half-maximal inhibitory concentration (IC50) with B16 [2] of 0.8 µM. For the same molecule, the inhibition entry in data set [5] is “inactive”.

In the data set with B16 [1], `S=C1NCCN1CCCc1ccccc1` yielded an inhibition at 10 µM of 63%. Further, the IC50 in the data set on B16 [2] is 4.2 µM.

The molecule `Cc1ccc(CN2CCNC2=S)cc1` returned an inhibition at 10 µM with B16 [1] of 64%. Also, 4.8 µM corresponded to half-maximal inhibition with B16 [2] (IC50).

`S=C1NCCN1Cc1ccccc1` had an inhibition at 10 µM in the data set on B16 [1] of 35%. Besides, the IC50 in the data set with B16 [2] is more than 10 µM.

With `OC[C@H]1O[C@@H](Oc2ccc(O)cc2)[C@H](O)[C@@H](O)[C@@H]1O` [ARBUTIN], the inhibition at 10 µM in the data set with B16 [1] was more than 100%.

For the molecule `S=C1NCCCN1Cc1ccc(Cl)cc1`, the inhibition at 10 µM in the data set on B16 [1] is more than 100%. Further, inhibition with B16 [2] was half-maximal at 2.4 µM (IC50).

As to `S=C1NCCCN1CCc1ccccc1`, the inhibition at 10 µM with B16 [1] was 93%. Also, the IC50 in the data set with B16 [2] stood at 2.9 µM.

In the data set with B16 [1], `S=C1NCCN1Cc1ccc(Cl)cc1` came in with an inhibition at 10 µM of 79%. Further, in the data set on B16 [2], half-maximal inhibition (IC50) was put at 4.3 µM.

For the molecule `O=C1NCCN1CCCc1ccccc1`, in the data set on B16 [1], the inhibition at 10 µM was determined as 10%. In the data set with B16 [2], the IC50 was more than 10 µM.

In turn, `Cc1ccc(CN2CCNC2=O)cc1` showed an inhibition at 10 µM in the data set on B16 [1] of 14%. This molecule gave an IC50 in the data set with B16 [2] of more than 10 µM.

With `COc1ccc(CN2CCCNC2=S)cc1`, testing at 10 µM with B16 [1] gave an inhibition of 60%. In the data set with B16 [2], this molecule displayed an IC50 of 6.1 µM.

In the case of `CC(C)(C)c1ccc(CN2CCCNC2=O)cc1`, in the data set with B16 [1], 10 µM produced 30% inhibition. The same molecule displayed a concentration for half-maximal inhibition (IC50) in the data set with B16 [2] of more than 10 µM.

`O=C1NCCCN1Cc1ccc(Cl)cc1`: the inhibition at 10 µM in the data set on B16 [1] was 26%. Besides, in the data set on B16 [2], the IC50 is more than 10 µM.

For the molecule `COc1ccc(CN2CCCNC2=O)cc1`, the inhibition at 10 µM with B16 [1] is 20%. In the data set with B16 [2], this molecule gave an IC50 of more than 10 µM.

In the data set on B16 [1], `Cc1ccc(CN2CCCNC2=S)cc1` returned an inhibition at 10 µM of 80%. Also, in the data set with B16 [2], the IC50 came to 5.1 µM.

Consider `CCc1ccc(CN2CCCNC2=O)cc1`, for which at 10 µM the inhibition with B16 [1] was 29%. The IC50 in the data set on B16 [2] is more than 10 µM.

As for `O=C1NCCN1Cc1ccc(Cl)cc1`, the inhibition at 10 µM in the data set on B16 [1] is 10%. Moreover, the IC50 in the data set on B16 [2] was more than 10 µM.

`S=C1NCCCN1Cc1ccccc1` gave an inhibition at 10 µM in the data set with B16 [1] of 42%. In addition, the IC50 in the data set on B16 [2] was more than 10 µM.

In the data set with B16 [1], `Cc1ccc(CN2CCCNC2=O)cc1` returned an inhibition at 10 µM of 5%. The molecule further returned an IC50 in the data set with B16 [2] of more than 10 µM.

Regarding `O=C1NCCCN1CCCc1ccccc1`, the inhibition at 10 µM in the data set on B16 [1] was determined as 10%. Besides, the IC50 in the data set on B16 [2] was more than 10 µM.

Regarding `O=C1NCCCN1Cc1ccccc1`, the inhibition at 10 µM in the data set on B16 [1] amounted to 0%. Moreover, the IC50 with B16 [2] is more than 10 µM.

Turning to `O=C1NCCCN1CCc1ccccc1`, 10 µM produced 10% inhibition with B16 [1]. The molecule further displayed an IC50 with B16 [2] of more than 10 µM.
